The values below come from ChEMBL document CHEMBL4020823, “Highly Selective, Potent, and Oral mTOR Inhibitor for Treatment of Cancer as Autophagy Inducer” (J Med Chem, 2018).

The species entered for series [1] is Homo sapiens. Nature of the series: Inhibition of mTORC1 in human SiHa cells assessed as reduction in S6 phosphorylation at Ser 240/244 residues at 0.25 to 0.5 uM by Western blot analysis. The format is cell-based. Put shortly: (§1)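 Cells treated with the indicated concentrations, then whole-cell lysates immunoblotted. mTORC1 activity read as S6 and 4E-BP1 phosphorylation; mTORC2 activity read as AKT Ser473 phosphorylation. Blocking in 5% skim milk, primary antibodies at 4 °C overnight, peroxidase-conjugated secondary, ECL detection.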
(In general: Immunoblotting shows a protein as a band on a membrane.)

Series [2] relates to HeLa. Nature of the series: Induction of autophagy in human HeLa cells assessed as increase in LC3-2 puncta level after 48 hrs by immunofluorescence staining based microscopic analysis. The format is functional, cell-based. The method in brief: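 Cells were grown on glass coverslips and exposed to inhibitor for 48 h. They were fixed in 4% paraformaldehyde, permeabilized with 0.15% Triton X-100 and blocked in 4% BSA/PBS for 1 h. Anti-LC3B was applied overnight at 1:200, followed by FITC secondary and DAPI nuclear stain. LC3B-II puncta were counted by fluorescence microscopy.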

For series [3], the species on record is Mus musculus. Nature of the series: Inhibition of full length recombinant mouse PI3K p85alpha/p110alpha E545K mutant at 1 uM relative to control. Put shortly: (§2)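 Eurofins KinaseProfiler panel with compound at a single 1 μM concentration. ATP at the Km of each kinase. Result is % inhibition, mean of two independent experiments.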
Series [4] can be described thus: Protein binding in human plasma at 4 uM after 4 hrs by equilibrium dialysis method. Particulars: read-out: PPB (converted). The series is classed as ADME, cell-free. The method in brief:
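Plasma protein binding measured in rabbit and human plasma with compound at 4 μM over a 4 h period; result given as percent bound.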
(In general: In equilibrium dialysis free small molecules cross a membrane that holds back macromolecules.)

A further series deals with MDA-MB-231. Nature of the series: Cell cycle arrest in human MDA-MB-231 cells assessed as accumulation at G0/G1 phase at 0.25 to 0.5 uM after 24 hrs by propidium iodide-staining based flow cytometric analysis. The format is functional. The method in brief: (§3)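 Cells were seeded at 5 × 10^5 cells/mL. At 24 h after plating they were treated with increasing concentrations for 24 h, washed in PBS, and fixed in ice-cold 70% ethanol for at least 24 h. They were stained with propidium iodide plus RNase A for 30 min at 37 °C and analysed by flow cytometry for phase distribution.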

Series [5] can be described thus: MRT (0 to infinity) in Sprague-Dawley rat at 20 mg/kg, iv administered as single dose by HPLC analysis. The series is classed as ADME, organism-based. Particulars: in vivo. The method in brief:
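Rats fasted overnight, then given a single 20 mg/kg dose either iv or po. Blood collected and centrifuged immediately to obtain plasma. Plasma drug levels measured by HPLC, and pharmacokinetic parameters derived from both routes.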

The species entered for series [6] is Homo sapiens. Nature of the series: Inhibition of mTORC1 in human MCF7 cells assessed as reduction in S6 phosphorylation at Ser 240/244 residues at 0.25 to 0.5 uM by Western blot analysis. The format is cell-based. The method in brief: as §1
The target in series [7] is PI3K p110 delta/p85 alpha (Mus musculus) (UniProt P26450+O35904). Nature of the series: Inhibition of full length recombinant mouse PI3K p110delta/p85alpha at 1 uM relative to control. The format is protein-complex assay. Put shortly:
as §2

The species entered for series [8] is Homo sapiens. Nature of the series: Inhibition of mTORC2 in human MCF7 cells assessed as reduction in AKT phosphorylation at Ser473 residues at 0.25 to 0.5 uM by Western blot analysis. The series is classed as cell-based. The method in brief:
as §1

In the next series the target is mTOR/FKBP12A/FKBP12B (Homo sapiens, UniProt P42345+P62942+P68106). Nature of the series: Inhibition of full length recombinant human mTOR/FKBP12. The format is protein-complex assay.
mTOR/FKBP12A/FKBP12B, sequence (P62942 2-108 limits assumed, other chains not shown): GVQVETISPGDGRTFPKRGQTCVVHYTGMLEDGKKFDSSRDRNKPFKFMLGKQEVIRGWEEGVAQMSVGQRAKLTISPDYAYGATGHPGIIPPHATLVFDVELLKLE
mTOR/FKBP12A/FKBP12B, sequence (P68106 whole entry, other chains not shown): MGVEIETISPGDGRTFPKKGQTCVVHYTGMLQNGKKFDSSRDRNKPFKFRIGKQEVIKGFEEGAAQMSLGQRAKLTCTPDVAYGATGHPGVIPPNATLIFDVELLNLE
The test system of series [9] is HeLa. Nature of the series: Inhibition of mTORC2 in human HeLa cells assessed as reduction in AKT phosphorylation at Ser473 residues at 0.5 to 1 uM by Western blot analysis. The format is cell-based. The method in brief: as §1
Series [10] deals with PI3K p110 beta/p85 beta (Mus musculus) (UniProt Q8BTI9+O08908). Nature of the series: Inhibition of full length recombinant mouse PI3K p110beta/p85beta at 1 uM relative to control. The format is protein-complex assay. Put shortly:
as §2

Series [11] relates to Mus musculus. Nature of the series: Down regulation of S6 phosphorylation at Ser240/244 residues in human T47D cells xenografted in BALB/c nude mouse administered via oral gavage after 3 weeks by hematoxylin and eosine staining based light microscopic assay. The series is classed as functional, cell-based. Put shortly:
(§4)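 Tumours from the oral 3-week T-47D xenograft study were formalin-fixed, paraffin-embedded and cut into 5 μm sections. Sections were deparaffinized, rehydrated and incubated overnight at 4 °C with phospho-specific primary antibody at 1:100. Biotin secondary was applied for 1 h at room temperature, then ABC-peroxidase/DAB with hematoxylin counterstain. Sections were viewed by light microscopy.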
(In general: A xenograft is tissue or cells of one species grown in another, often human tumour cells in immunodeficient mice.)

The target in series [12] is PI3-kinase p110-alpha/p85-alpha (Homo sapiens) (UniProt P27986+P42336). Nature of the series: Inhibition of full length recombinant human PI3K p110alpha/p85alpha at 1 uM relative to control. The format is protein-complex assay. Put shortly: as §2
The test system of series [13] is HeLa. Nature of the series: Inhibition of mTORC1 in human HeLa cells assessed as reduction in 4E-BP1 phosphorylation at Ser65 residues at 0.5 to 1 uM by Western blot analysis. The series is classed as cell-based. Put shortly: as §1
The species named for series [14] is Mus musculus. Nature of the series: Inhibition of full length recombinant mouse PI3K p110alpha/p65alpha at 1 uM relative to control. The method in brief:
as §2

Series [15] can be described thus: Cmax in Sprague-Dawley rat at 20 mg/kg, iv administered as single dose by HPLC analysis. Particulars: in vivo. The series is classed as ADME, organism-based. The arrangement: dose 20 mg/kg, route intravenous. The method in brief:
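Rats fasted overnight, then given one 20 mg/kg dose either iv or po. Blood was collected and centrifuged at once to obtain plasma. Plasma drug levels were measured by HPLC, and PK parameters were derived from the concentration-time data.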

Series [16] has as its system Mus musculus. Nature of the series: Down regulation of 4E-BP1 phosphorylation at Thr37/46 residues in human T47D cells xenografted in BALB/c nude mouse administered via oral gavage after 3 weeks by hematoxylin and eosine staining based light microscopic assay. The format is functional, cell-based. Put shortly:
as §4

The test system of series [17] is HeLa. Nature of the series: Cell cycle arrest in human HeLa cells assessed as accumulation at G0/G1 phase at 0.5 to 1 uM after 24 hrs by propidium iodide-staining based flow cytometric analysis. The format is functional. Put shortly:
as §3

The target of series [18] is PI3K p110 alpha/p85 alpha (Mus musculus) (UniProt P26450+P42337). Nature of the series: Inhibition of full length recombinant mouse PI3K p110alpha/p85alpha at 1 uM relative to control. The format is protein-complex assay. The method in brief: as §2
In series [19] the test system is Mus musculus. Nature of the series: Up regulation of LC3B levels in human T47D cells xenografted in BALB/c nude mouse administered via oral gavage after 3 weeks by hematoxylin and eosine staining based light microscopic assay. The series is classed as functional, cell-based. The method in brief: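 Tumors taken from daily-dosed T-47D xenograft mice, formalin-fixed and paraffin-embedded, cut into 5 μm sections. Sections deparaffinized, rehydrated, and incubated overnight at 4 °C with anti-LC3B at 1:100. Then biotin-labeled secondary for 1 h at room temperature, ABC-peroxidase with DAB, hematoxylin counterstain. Read by light microscopy.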

Series [20] concerns Mus musculus. Nature of the series: Down regulation of 4E-BP1 phosphorylation at Ser65 residues in human T47D cells xenografted in BALB/c nude mouse administered via oral gavage after 3 weeks by hematoxylin and eosine staining based light microscopic assay. The format is functional, cell-based. The method in brief:
as §4

The species named for series [21] is Homo sapiens. Nature of the series: Inhibition of mTORC1 in human SiHa cells assessed as reduction in 4E-BP1 phosphorylation at Thr37/46 residues at 0.25 to 0.5 uM by Western blot analysis. The series is classed as cell-based. Put shortly:
as §1

Calls of active or inactive are those of the source. No cut-off for these calls is given here.

For orientation: inhibition means the relative decrease from the control value, in per cent. As usually defined, the MRT inf is a mean duration of stay, worked out from the concentration-time curve. In general, IC50 refers to the midpoint of a concentration-inhibition curve. The Cmax is the maximum level reached in the sampled fluid or tissue. With `N#CCN1CCC(n2c(=O)cnc3cnc4ccc(-c5ccc(N)nc5)cc4c32)CC1`, the inhibition result in the series filed under Homo sapiens [1], in the series listed under Homo sapiens [6], in the series listed under Homo sapiens [8], with HeLa [9], with HeLa [13] and in the series filed under Homo sapiens [21] was “Active” each time. In addition, the Activity result in the series with HeLa [2], with Mus musculus [11], in the series with Mus musculus [16], in the series on Mus musculus [19] and with Mus musculus [20] was “Dose-dependent effect” throughout. The inhibition in the series filed under Mus musculus [3] is 9%; in series [7] it was 4%; in series [10] it was 8%; in [12], 10%; in the series filed under Mus musculus [14], 9%; in series [18] it was 17%. In addition, the fraction unbound at 4 h, 4 µM in series [4] is 0.36. Further, the outcome in the series on MDA-MB-231 and in the series with HeLa [17] was Active. Further, in [5], the MRT inf is 11.6 h. In addition, the concentration for half-maximal inhibition (IC50) at mTOR/FKBP12A/FKBP12B came out at 8 nM. This molecule came in with a Cmax in [15] of 4470 ng/mL.
